Only some compounds are listed: those with a hit (about 2.3% of all), similar ones and a draw of the others.
GPR7 antagonist: blocks human GPR7 receptor signaling; GPR7-expressing cells, fluorescence antagonist assay; inhibition, % at 4.4 µM; P48145; hit rate 1.1% among 290,000; in the data active = inhibition above about 16%, passing the limit was not always enough;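 note: cells stimulated with the agonist NPW; 0% = agonist with vehicle and 100% = vehicle without agonist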
CHT allo act: human CHT allosteric activation. hit rate 0.49% among 310,000. Q9GZV3. B-score at 10 µM. AID 488977. CHT-expressing cells, membrane potential dye, choline EC20; active compounds read high; LV-AA mutant CHT in HEK293 cells;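 active = initial fluorescence not abnormally high and integrated response B-score, plate-corrected, over 3 SD above library mean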
T cell HTS: T cell immune modulators affecting CD8 T cell-vesicle binding. 2C CD8+ T cell-vesicle binding, flow cytometry; active compounds read low. response (vesicle binding), % at 7 µM. hit rate 0.068% among 330,000;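 active = response, share of CD8 T cells binding vesicles, and their 90th percentile fluorescence all below set limits, cut at about 80% in these data, passing the limit was not always enough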;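 note: values below 100% mean blocked vesicle binding to the CD8+ T cells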
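material = purified 2C TCR transgenic mouse naive CD8+ T cells | controls = Unloaded micro-vesicles (low), QL9 vesicles with 0.7% DMSO (high) | detection = cytometric PE anti-B7-1 and Alexa647 anti-CD8 signals after 1% paraformaldehyde fixation | incubation = binding step 1.5 h, 37 °C, antibody labelling 20 min, ice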
p-CIP stab down: lowers stability of the mouse p/CIP coactivator protein | AID 1984 | hit rate 0.01% among 290,000 | F442A p/CIP-EGFP cells, EGFP fluorescence, 16 h | decrease of EGFP signal, % at 10 µM | Q05BA5;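 active = EGFP signal decrease of at least 30% at 10 µM or well 3 SD below plate mean, unless failing retest; inactive = the rest, including hits failing retest or dose response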
Target sequence (Q05BA5 1-1403): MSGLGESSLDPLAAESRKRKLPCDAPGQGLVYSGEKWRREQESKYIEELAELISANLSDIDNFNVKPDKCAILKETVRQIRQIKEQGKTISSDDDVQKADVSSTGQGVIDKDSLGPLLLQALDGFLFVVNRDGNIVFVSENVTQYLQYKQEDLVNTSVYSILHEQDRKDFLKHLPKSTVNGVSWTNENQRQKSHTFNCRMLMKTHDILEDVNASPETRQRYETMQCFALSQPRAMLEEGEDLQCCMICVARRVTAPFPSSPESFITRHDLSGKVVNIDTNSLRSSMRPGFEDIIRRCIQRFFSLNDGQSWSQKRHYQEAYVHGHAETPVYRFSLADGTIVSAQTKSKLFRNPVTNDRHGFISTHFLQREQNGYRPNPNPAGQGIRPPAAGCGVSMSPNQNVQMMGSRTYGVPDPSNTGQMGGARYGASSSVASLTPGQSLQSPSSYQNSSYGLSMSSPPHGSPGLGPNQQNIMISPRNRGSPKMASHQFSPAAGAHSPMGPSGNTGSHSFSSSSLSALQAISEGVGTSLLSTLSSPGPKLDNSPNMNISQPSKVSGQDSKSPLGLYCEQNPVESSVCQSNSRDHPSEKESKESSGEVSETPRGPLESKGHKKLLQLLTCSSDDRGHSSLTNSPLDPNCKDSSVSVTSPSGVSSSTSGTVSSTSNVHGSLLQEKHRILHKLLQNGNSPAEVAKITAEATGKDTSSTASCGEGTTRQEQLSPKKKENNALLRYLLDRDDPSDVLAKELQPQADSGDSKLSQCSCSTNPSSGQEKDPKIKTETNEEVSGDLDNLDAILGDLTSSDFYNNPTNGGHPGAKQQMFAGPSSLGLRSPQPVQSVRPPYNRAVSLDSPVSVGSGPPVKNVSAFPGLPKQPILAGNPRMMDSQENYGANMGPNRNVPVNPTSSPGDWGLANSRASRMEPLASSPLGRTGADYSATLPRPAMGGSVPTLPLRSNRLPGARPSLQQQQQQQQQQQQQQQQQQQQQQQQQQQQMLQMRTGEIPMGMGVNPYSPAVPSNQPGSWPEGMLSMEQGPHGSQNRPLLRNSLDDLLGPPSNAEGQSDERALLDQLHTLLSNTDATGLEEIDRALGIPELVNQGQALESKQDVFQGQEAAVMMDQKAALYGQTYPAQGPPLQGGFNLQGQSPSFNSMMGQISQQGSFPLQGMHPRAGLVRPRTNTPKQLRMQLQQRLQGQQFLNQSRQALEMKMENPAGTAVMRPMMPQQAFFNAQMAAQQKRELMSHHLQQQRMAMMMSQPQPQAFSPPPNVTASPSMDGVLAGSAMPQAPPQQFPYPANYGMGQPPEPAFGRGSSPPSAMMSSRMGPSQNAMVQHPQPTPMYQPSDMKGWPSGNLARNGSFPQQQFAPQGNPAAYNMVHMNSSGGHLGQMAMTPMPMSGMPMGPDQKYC
DSG3 Ab inh: inhibitors of pemphigus antibody binding to human desmoglein-3; AID 588358; binding (percent of control), % at 10 µM; hit rate 0.48% among 310,000; DSG3-coupled beads, scFv-anti-DSG3-GFP binding, flow cytometry; active compounds read low;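 active = binding more than 3 SD below its plate's average and above zero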;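 note: hits lower antibody fragment binding to DSG3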
CHT inh: inhibitors of human choline transporter CHT; CHT-expressing cells, membrane potential dye, choline response; active compounds read low; Q9GZV3; AID 488975; hit rate 0.86% among 310,000; B-score at 10 µM;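 active = B-score over 3 SD under the library average, and starting fluorescence ratio not unusually high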;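 note: choline stimulus applied at its EC90 after an EC20 pre-addition; B-score computed on integrated fluorescence ratio after choline addition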
CHT act confirm: confirmation of human choline transporter (CHT) activators | AID 504833 | activation, % at 10 µM | shares compounds with CHT allo act | CHT-expressing cells, membrane potential dye fluorescence (FDSS); % of choline EC20–EC90 response window; HEK293 expressing CHT LV-AA mutant; choline added at its EC20 | hit rate 91% among 2,500;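 active = primary screen active, with duplicate mean activation above negative control mean plus 3 SD, cut at about 11% in these data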
HEK293 MP dye: counter-screen for CHT activators: effect in parental HEK293 cells. shares compounds with CHT allo act. membrane potential dye fluorescence (FDSS); measured after EC20 choline addition. ratio readout change at 10 µM, hits read low. hit rate 62% among 2,500. AID 623908;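 active = duplicate-averaged ratio beyond 3 SD from buffer wells, up or down, though filed actives are nearly all decreases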
An asterisk follows results filed as active; i = inactive; nt = no result given; ! = not confirmed by another sample.

SMILES	GPR7 antagonist	CHT allo act	T cell HTS	p-CIP stab down	DSG3 Ab inh	CHT inh	CHT act confirm	HEK293 MP dye
CCCCN(CCCC)CCNC(=O)CSCc1ccc(C)cc1	6	i	400	-2	90	i	35*	i
Cc1ccc(C(=Cc2ccc([N+](=O)[O-])cc2)C(=O)O)cc1	nt	nt	nt	nt	104	nt	nt	nt
CCc1cc(CNC(=O)c2ccc(OC3CCN(CCc4ccccc4)CC3)cc2)on1	-8	6.5*	67	-2	97	i	-4	-25*
Cc1nc2ccccc2c2oc(C(=O)NCCN3CCCCC3C)cc12 (centres undefined)	-4	i	456	-3	208	i	34*	i
COc1ccccc1NC(=O)COC(=O)Cn1cnc2c1c(=O)n(C)c(=O)n2C	nt	nt	346	nt	101	nt	nt	nt
COc1cc(C(C)=O)ccc1OCC(=O)OC(C)C(=O)c1ccc(F)cc1 (centres undefined)	nt	nt	178	nt	101	nt	nt	nt
Cc1ccc(-c2cn(-c3ccccc3)c3[n+]2CCCS3)cc1	22	6.6*!	148	-26	98	i	50*	-23*
O=C(Cn1nnc(-c2ccc(F)cc2)n1)NC(=O)NC1CCCCC1	nt	nt	nt	nt	103	nt	nt	nt
COc1ccc(S(=O)(=O)N2CCN(Cc3cccc(Cl)c3)CC2)cc1	14	i	518	3	121	i	nt	nt
COc1ccc(CNc2ccc3c(c2)nc(C)n3C)cc1OC	-6	6.6*	51	-4	100	i	26*	-48*
NC(=O)c1ccc(NS(=O)(=O)c2ccc(S(=O)(=O)N3CCCC3)cc2)cc1	nt	nt	nt	nt	104	nt	nt	nt
Cc1[nH]c2ccc3ncccc3c2c1C	13	6.8*	i	-11	102	i	30*	-65*
COc1ccc(CC(=O)c2ccc(O)cc2O)cc1	16	i	244	-3	100	i	nt	nt
Cc1cccc(NC(=O)CN(C)C(=O)/C=C/c2ccccc2)c1C	nt	nt	nt	nt	98	nt	nt	nt
CC(C)CSc1nc(N)nc2c1ncn2C1OC(CO)C(O)C1O (centres undefined)	nt	nt	nt	nt	97	nt	nt	nt
Cc1ccc(-c2cc[n+](Cc3ccccc3)cc2)cc1	-3	6.7*	810	-37	105	i	58*	-42*
CC(=O)Nc1ccc(S(=O)(=O)c2ccnc3cc(Cl)ccc23)cc1	nt	nt	nt	nt	102	nt	nt	nt
CC(C)C[C@@H](CNCC(=O)[C@H](CC(C)C)NC(=O)c1[nH]cnc1C(=O)N[C@@H](C)CN)NC(=O)c1nc[nH]c1C(=O)N[C@@H](CC(=O)O)C(=O)O	nt	nt	nt	nt	116	nt	nt	nt
COc1ccc(S(=O)(=O)N2CCOCC2)cc1NC(=O)C1CCCCN1S(=O)(=O)c1ccccc1 (centres undefined)	nt	nt	nt	nt	109	nt	nt	nt
Cc1cccc(C)c1NC(=O)CNC(=O)CNC(=O)c1ccc2ccccc2c1	nt	nt	nt	nt	103	nt	nt	nt
COCCCNC(=O)/C(C#N)=C/c1c(N2CCN(C)CC2)nc2ccccn2c1=O	-11	i	352	-10	112	i	48*	-42*
CN(C)c1ccc(/C=N/O)cc1	-6	i	397	-16	108	i	nt	nt
C(=N\Nc1ccccn1)/c1cccnc1	6	i	170	7	104	i	59*	-54*
CCN(CC)c1ccc(/C=N/NC(=O)c2ccco2)cc1	12	i	462	8	107	i	31*	i
